Measured values from ChEMBL document CHEMBL1157808, “Synthesis and biological evaluation of phenolic 4,5-dihydroisoxazoles and 3-hydroxy ketones as estrogen receptor alpha and beta agonists” (Bioorg Med Chem, 2010).
The source made the active and inactive calls. No cut-off for these calls is given here.

Experiments:
[1] = target: Estrogen receptor beta (Homo sapiens) (UniProt Q92731); test: Agonist activity at ERbeta expressed in HEK293 cells at 10 uM after 24 hrs by luciferase reporter gene assay relative to 3,17-beta-estradiol; type: functional, cell-based
How it was run: (§1)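 HEK293 cells (no endogenous ER) in phenol-free DMEM with 5% delipidated FBS were transfected for 4 h with 5 ng ERα or ERβ expression vector, 75 ng pERE2TATA-LUC reporter and 20 ng pCMVβ. Cells then received 10 μM compound, 10 nM E2 or vehicle (0.1% v/v) for 24 h. Luciferase was normalized to β-galactosidase and expressed as 100% × (test − vehicle)/(E2 − vehicle). Values are means of at least three independent transfections.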

[2] = Selectivity for ERalpha over ERbeta
[3] = target: T1, Estrogen receptor (Homo sapiens) (UniProt P03372); test: Induction of ERalpha-mediated pS2 gene expression in human MCF7 cells at 10 nM after 24 hrs by real-time quantitative PCR analysis; type: cell-based
T1 sequence (whole entry): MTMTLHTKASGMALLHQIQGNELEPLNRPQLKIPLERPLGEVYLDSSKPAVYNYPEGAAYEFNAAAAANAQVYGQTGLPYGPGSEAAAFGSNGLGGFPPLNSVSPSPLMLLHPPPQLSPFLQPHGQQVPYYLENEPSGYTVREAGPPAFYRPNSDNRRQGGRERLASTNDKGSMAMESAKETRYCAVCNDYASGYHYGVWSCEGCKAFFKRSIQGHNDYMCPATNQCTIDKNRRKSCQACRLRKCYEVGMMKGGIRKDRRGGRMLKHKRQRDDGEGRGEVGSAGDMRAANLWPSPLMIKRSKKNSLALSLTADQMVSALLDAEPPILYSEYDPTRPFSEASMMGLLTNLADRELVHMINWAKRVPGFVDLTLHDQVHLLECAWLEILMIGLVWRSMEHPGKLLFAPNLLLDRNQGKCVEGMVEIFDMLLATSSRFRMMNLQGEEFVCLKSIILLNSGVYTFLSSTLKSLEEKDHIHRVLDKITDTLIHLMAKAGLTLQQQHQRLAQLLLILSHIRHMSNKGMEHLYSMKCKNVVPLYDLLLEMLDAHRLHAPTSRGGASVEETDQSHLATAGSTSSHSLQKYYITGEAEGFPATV
How it was run: (§2)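 MCF-7 cells were grown overnight in phenol red-free DMEM with 5% charcoal-stripped FBS. They were then exposed to ligand at 10 nM final or to solvent for 6 h or 24 h. Total RNA was extracted and reverse-transcribed. pS2 mRNA was measured by TaqMan real-time qPCR with RPLPO as reference and reported as fold change relative to control.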

[4] = target: T1, Estrogen receptor (Homo sapiens); test: Antagonist activity at ERalpha in human MCF7 cells assessed as decrease in 3,17-beta-estradiol-induced pS2 gene expression at 1 uM after 24 hrs by real-time quantitative PCR analysis; type: functional, cell-based
How it was run: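 Competition format: MCF-7 cells were first grown overnight in phenol red-free DMEM with 5% charcoal-stripped FBS. They were then co-treated for 24 h with 10 nM E2 plus 1 μM compound. Total RNA was extracted and pS2 mRNA was quantified by TaqMan real-time qPCR, normalized to RPLPO.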

[5] = target: T1, Estrogen receptor (Homo sapiens); test: Agonist activity at ERalpha expressed in HEK293 cells at 10 uM after 24 hrs by luciferase reporter gene assay relative to 3,17-beta-estradiol; type: functional, cell-based; how it was run: as §1
Homo sapiens = species: Homo sapiens; test: Selectivity ratio of relative binding affinity for human ERalpha to relative binding affinity for human ERbeta
How it was run: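 COS-1 cells in DMEM with 10% delipidated FBS were transfected for 24 h with human ERα or ERβ vector (pSG5-hERα/β). Cells were washed, lysed in 0.5 M NaOH at 56 °C for 15 min and counted by scintillation, with nonspecific binding subtracted.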

[6] = target: T1, Estrogen receptor (Homo sapiens); test: Induction of ERalpha-mediated pS2 gene expression in human MCF7 cells at 10 nM after 6 hrs by real-time quantitative PCR analysis relative to control; type: cell-based; how it was run: as §2
[7] = target: T1, Estrogen receptor (Homo sapiens); test: Induction of ERalpha-mediated pS2 gene expression in human MCF7 cells at 10 uM after 24 hrs by real-time quantitative PCR analysis; type: cell-based
[8] = target: T1, Estrogen receptor (Homo sapiens); test: Ratio of compound to 3,17-beta-estradiol binding affinity at ERalpha expressed in COS-1 cells

Sequence of Estrogen receptor beta (Homo sapiens) (Q92731 whole entry): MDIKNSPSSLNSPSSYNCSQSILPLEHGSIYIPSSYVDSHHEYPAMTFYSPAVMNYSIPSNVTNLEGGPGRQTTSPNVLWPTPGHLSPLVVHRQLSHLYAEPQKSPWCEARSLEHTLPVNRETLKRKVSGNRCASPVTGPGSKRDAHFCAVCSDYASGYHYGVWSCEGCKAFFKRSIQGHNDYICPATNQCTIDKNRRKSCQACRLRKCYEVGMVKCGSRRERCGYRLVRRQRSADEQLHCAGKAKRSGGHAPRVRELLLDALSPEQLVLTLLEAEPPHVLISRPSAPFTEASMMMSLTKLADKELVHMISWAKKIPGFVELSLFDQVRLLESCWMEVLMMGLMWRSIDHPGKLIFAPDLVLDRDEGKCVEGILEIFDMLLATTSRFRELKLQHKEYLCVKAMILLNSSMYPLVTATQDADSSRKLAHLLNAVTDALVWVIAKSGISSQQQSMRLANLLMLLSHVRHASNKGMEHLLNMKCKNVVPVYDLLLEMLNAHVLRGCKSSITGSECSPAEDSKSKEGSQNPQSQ

Row | Structure (SMILES) | Activity [1] [%] | Selectivity ratio [2] | Activity [3] | inhibition [4] [%] | Activity [5] [%] | Ratio (Homo sapiens) | fold change (FC) [6] | Activity [7] | Ratio [8]
1 | Oc1ccc(CCCC2=NOC(c3ccccc3)C2)cc1 (single isomer, unassigned; 45a) | 44.7 | 2 | inactive | 32 | 104 | 157 | 1.8 |  | 
2 | O=C(CCCc1ccc(O)cc1)CC(O)c1ccccc1 (single isomer, unassigned; 50b) | 155 |  | Active | 29 | 140 | 5 |  |  | 
3 | Oc1ccc(CCCC2=NOC(c3ccccc3)C2)cc1 (single isomer, unassigned; 45b) | 77.1 |  | inactive | 27 | 65 | 41 |  | inactive | 
4 | O=C(CCCc1ccc(O)cc1)CC(O)c1ccccc1 (single isomer, unassigned; 50a) | 170 |  | inactive | 23 | 139 | 4 |  | inactive | 2
5 | CC1(c2ccccc2)CC(CCCc2ccccc2)=NO1 (racemic) | 15.5 |  |  |  | 69.5 | 1.5 |  |  | 
6 | O=C(CCc1ccc(O)cc1)CC(O)Cc1ccccc1 (racemic) | 107 |  |  |  | 55 | 0.2 |  |  | 
7 | CC(O)(CC(=O)CCCc1ccc(O)cc1)c1ccccc1 (racemic) | 103 |  |  |  | 90.9 | 8 |  |  | 
